Measurements: ChEMBL document CHEMBL1133480, “Rational design, synthesis, and biological activity of benzoxazinones as novel factor Xa inhibitors” (J Med Chem, 2000)

Columns and labels:
Coagulation factor X [1] = target: T1, Coagulation factor X (Homo sapiens, UniProt P00742); assay: In vitro inhibition of coagulation factor Xa.
Procedure, shortened: (§1)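 Enzyme was preincubated 1 h at room temperature with inhibitor across 14 concentrations (1 nM–100 μM final). A405 was read kinetically over 10 min at 37 °C. Percent inhibition came from the linear progress-curve slopes, typically in duplicate.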

Plasminogen [2] = target: T2, Plasminogen (Homo sapiens, UniProt P00747); assay: Compound was tested for in vitro inhibitory activity against plasmin at 100 uM
Prothrombin [3] = target: T3, Prothrombin (Homo sapiens, UniProt P00734); assay: Inhibition of thrombin; procedure, shortened: as §1
Serine protease 1 [4] = target: T4, Serine protease 1 (Homo sapiens, UniProt P07477); assay: In vitro inhibitory activity against trypsin; procedure, shortened: as §1
Plasminogen [5] = target: T2, Plasminogen; assay: Inhibition of plasmin at 100 uM
Prothrombin [6] = target: T3, Prothrombin; assay: Inhibition of thrombin at 100 uM
Serine protease 1 [7] = target: T4, Serine protease 1; assay: In vitro inhibitory activity against trypsin at 100 uM
Plasminogen [8] = target: T2, Plasminogen; assay: Compound was tested for in vitro inhibitory activity against plasmin; procedure, shortened: as §1
Coagulation factor X [9] = target: T1, Coagulation factor X; assay: Compound was tested for in vitro inhibitory activity against Coagulation factor X at 100 uM
Prothrombin [10] = target: T3, Prothrombin; assay: Compound was tested for in vitro inhibitory activity against thrombin at 100 uM

T2 sequence (P00747 97-580 limits assumed): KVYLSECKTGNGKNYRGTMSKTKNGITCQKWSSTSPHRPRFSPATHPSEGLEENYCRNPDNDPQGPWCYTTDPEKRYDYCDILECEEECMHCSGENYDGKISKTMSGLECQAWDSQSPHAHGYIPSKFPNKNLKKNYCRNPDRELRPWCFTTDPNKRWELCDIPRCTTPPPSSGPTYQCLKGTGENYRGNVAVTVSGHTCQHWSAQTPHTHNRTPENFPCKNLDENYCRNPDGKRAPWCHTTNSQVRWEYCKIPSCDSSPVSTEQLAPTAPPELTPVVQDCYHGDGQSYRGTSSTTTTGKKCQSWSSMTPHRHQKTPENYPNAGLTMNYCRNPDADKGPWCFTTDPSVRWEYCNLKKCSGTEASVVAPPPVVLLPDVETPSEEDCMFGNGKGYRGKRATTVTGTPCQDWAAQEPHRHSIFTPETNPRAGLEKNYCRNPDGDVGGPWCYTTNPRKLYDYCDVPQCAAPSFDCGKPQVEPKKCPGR
T2 sequence (P00747 581-810 limits assumed): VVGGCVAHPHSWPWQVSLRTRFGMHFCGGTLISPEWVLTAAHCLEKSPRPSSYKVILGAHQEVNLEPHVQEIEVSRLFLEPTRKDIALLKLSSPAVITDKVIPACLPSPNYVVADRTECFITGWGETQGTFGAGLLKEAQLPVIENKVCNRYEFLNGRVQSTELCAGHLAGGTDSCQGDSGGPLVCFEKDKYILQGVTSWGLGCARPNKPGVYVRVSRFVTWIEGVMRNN
T1 sequence (P00742 41-179 limits assumed): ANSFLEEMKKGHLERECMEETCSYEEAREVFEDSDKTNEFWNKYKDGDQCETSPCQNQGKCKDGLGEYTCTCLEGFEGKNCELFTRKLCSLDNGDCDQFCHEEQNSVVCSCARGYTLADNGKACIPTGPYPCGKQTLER
T1 sequence (P00742 235-488 limits assumed): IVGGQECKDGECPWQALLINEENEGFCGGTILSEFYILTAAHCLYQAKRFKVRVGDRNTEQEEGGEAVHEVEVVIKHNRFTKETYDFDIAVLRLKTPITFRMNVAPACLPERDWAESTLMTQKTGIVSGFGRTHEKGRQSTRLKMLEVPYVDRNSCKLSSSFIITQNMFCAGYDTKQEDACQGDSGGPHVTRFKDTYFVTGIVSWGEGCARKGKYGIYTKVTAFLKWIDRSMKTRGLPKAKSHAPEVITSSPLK
T4 sequence (P07477 whole entry): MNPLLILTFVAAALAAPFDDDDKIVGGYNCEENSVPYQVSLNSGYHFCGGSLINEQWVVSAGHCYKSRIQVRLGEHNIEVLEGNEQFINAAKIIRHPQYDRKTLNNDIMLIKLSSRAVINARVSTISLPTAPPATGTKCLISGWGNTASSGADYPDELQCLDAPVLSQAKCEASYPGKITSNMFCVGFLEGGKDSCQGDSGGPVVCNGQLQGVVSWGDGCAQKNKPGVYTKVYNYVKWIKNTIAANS

CC(C)N(CCCCCN1C(=O)C(c2cccc(C(=N)N)c2)Oc2ccccc21)C(C)C (configuration not stated) showed an IC50 (Coagulation factor X [1]) of 120 nM, an inhibition (Plasminogen [2]) of 72% and an IC50 (Prothrombin [3]) of 1200 nM. It also gave an IC50 (Serine protease 1 [4]) of 1200 nM.

With CC1CCCC(C)N1CCCCCN1C(=O)C(c2cccc(C(=N)S)c2)Oc2ccccc21 (configuration not stated) the inhibition (Plasminogen [5]) was 29%, the inhibition (Prothrombin [6]) was 20% and the inhibition (Serine protease 1 [7]) was 5.2%.

CC1CCCC(C)N1CCCCN1C(=O)C(c2cccc(C(=N)N)c2)Oc2ccccc21 (configuration not stated) showed an IC50 (Coagulation factor X [1]) of 12 nM, an IC50 (Plasminogen [8]) of 38000 nM and an IC50 (Prothrombin [3]) of 1100 nM. The IC50 (Serine protease 1 [4]) was 300 nM.

CC1CCCC(C)N1CCCCCN1C(=O)C(c2ccc(C(=N)S)cc2)Oc2ccccc21 (configuration not stated) was tested, and the IC50 (Coagulation factor X [1]) was 34000 nM, the inhibition (Plasminogen [5]) was 44% and the inhibition (Prothrombin [6]) was 32%. It also gave an inhibition (Serine protease 1 [7]) of 7.8%.

With CC1CCCC(C)N1CCCCCN1C(=O)C(c2cccc(C(=N)NN3CCOCC3)c2)Oc2ccccc21 (configuration not stated) the inhibition (Plasminogen [2]) was 0%, the inhibition (Prothrombin [6]) was 15% and the inhibition (Serine protease 1 [7]) was 58%.

For N=C(N)c1cccc(C2Oc3ccccc3N(CCCCCN3CCCCC3)C2=O)c1 (configuration not stated), the IC50 (Coagulation factor X [1]) was 53 nM, the IC50 (Plasminogen [8]) was 21000 nM and the IC50 (Prothrombin [3]) was 3400 nM. The IC50 (Serine protease 1 [4]) was 990 nM.

For COc1cc(C2Oc3ccccc3N(CCCCCN3C(C)CCCC3C)C2=O)cc(OC)c1OC (configuration not stated), the inhibition (Coagulation factor X [9]) was 30%, the inhibition (Plasminogen [5]) was 20% and the inhibition (Prothrombin [6]) was 30%. It also gave an inhibition (Serine protease 1 [7]) of 12%.

In the case of CCCCCCN(CCCCCC)CCCCCN1C(=O)C(c2cccc(C(=N)N)c2)Oc2ccccc21 (configuration not stated), the IC50 (Coagulation factor X [1]) is reported as 1600 nM, the IC50 (Plasminogen [8]) is reported as 2200 nM and the IC50 (Prothrombin [3]) is reported as 1900 nM. It also gave an IC50 (Serine protease 1 [4]) of 2500 nM.

Molecule CC1CCCC(C)N1CCCCCN1C(=O)C(c2cccc(CN)c2)Oc2ccccc21 (configuration not stated) has an IC50 (Coagulation factor X [1]) of 840 nM, an IC50 (Plasminogen [8]) of 25000 nM and an IC50 (Serine protease 1 [4]) of 7800 nM. It also gave an inhibition (Prothrombin [10]) of 64%.

For CC1CCCC(C)N1CCCCCN1C(=O)C(c2ccc(Cl)cc2)Oc2ccccc21 (configuration not stated), the IC50 (Coagulation factor X [1]) was 23000 nM, the inhibition (Plasminogen [5]) was 30% and the inhibition (Prothrombin [6]) was 38%. It also gave an inhibition (Serine protease 1 [7]) of 46%.

CC1CCCC(C)N1CCCCCN1C(=O)C(c2cccc(C(N)=NN3CCOCC3)c2)Oc2ccccc21 (configuration not stated) was tested, and the IC50 (Coagulation factor X [1]) was 1500 nM.

CC1CCCC(C)N1CCCCCN1C(=O)C(c2ccc(Cl)c(Cl)c2)Oc2ccccc21 (configuration not stated) gave an IC50 (Coagulation factor X [1]) of 26000 nM, an inhibition (Plasminogen [5]) of 25% and an inhibition (Prothrombin [6]) of 47%. The inhibition (Serine protease 1 [7]) was 14%.

COc1ccc(C2Oc3ccccc3N(CCCCCN3C(C)CCCC3C)C2=O)cc1 (configuration not stated) was tested, and the IC50 (Coagulation factor X [1]) was 4900 nM, the inhibition (Plasminogen [5]) was 19% and the inhibition (Prothrombin [6]) was 29%. The inhibition (Serine protease 1 [7]) was 2.3%.
